{"source": "ChEMBL document CHEMBL4196054", "about": "“Facile synthesis of 1,2-dione-containing abietane analogues for the generation of human carboxylesterase inhibitors” (Eur J Med Chem, 2018)", "key": {"[1]": {"assay": "Inhibition of human intestinal carboxylesterase using o-nitrophenyl acetate as substrate", "procedure,_shortened": "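Purified human intestinal CE (hiCE), chromatographically pure. Read in 96-well format with 3mM o-nitrophenyl acetate in 50mM Hepes, pH7.4. Inhibitors were added in DMSO and the reaction was started by adding enzyme. At least 8 inhibitor concentrations were run in triplicate against DMSO-only controls. Data were fitted to a multifactorial equation, the best model was chosen by Akaike's information criteria, and Ki was taken from the curve fits.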"}, "Homo sapiens [2]": {"organism": "Homo sapiens", "assay": "Selectivity index, ratio of Ki for human liver carboxylesterase 1 to Ki for human intestinal carboxylesterase"}, "Liver carboxylesterase 1": {"biological_target": "T1, Liver carboxylesterase 1 (Homo sapiens, UniProt P23141)", "T1 sequence (P23141 whole entry)": "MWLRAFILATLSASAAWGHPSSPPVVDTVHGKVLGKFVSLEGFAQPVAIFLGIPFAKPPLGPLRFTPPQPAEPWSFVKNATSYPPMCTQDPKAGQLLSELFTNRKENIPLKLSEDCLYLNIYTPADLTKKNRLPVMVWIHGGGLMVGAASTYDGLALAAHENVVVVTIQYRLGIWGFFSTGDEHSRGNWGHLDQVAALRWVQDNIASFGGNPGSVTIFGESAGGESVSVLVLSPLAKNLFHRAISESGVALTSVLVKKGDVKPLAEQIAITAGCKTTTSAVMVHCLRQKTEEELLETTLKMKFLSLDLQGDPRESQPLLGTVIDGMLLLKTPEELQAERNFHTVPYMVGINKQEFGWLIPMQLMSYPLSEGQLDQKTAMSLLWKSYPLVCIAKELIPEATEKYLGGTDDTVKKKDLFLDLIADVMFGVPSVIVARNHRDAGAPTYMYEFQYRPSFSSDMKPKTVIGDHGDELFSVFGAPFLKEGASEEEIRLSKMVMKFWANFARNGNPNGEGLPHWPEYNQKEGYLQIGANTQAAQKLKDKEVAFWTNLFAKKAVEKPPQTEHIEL", "assay": "Inhibition of human liver carboxylesterase 1 using o-nitrophenyl acetate as substrate", "procedure,_shortened": "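Chromatographically pure human hCE1 in 50mM Hepes pH7.4 with 3mM o-nitrophenyl acetate. Inhibitor in DMSO, at least 8 concentrations, triplicates, compared against DMSO-only controls. Reaction started by enzyme addition. Data fitted to a multifactorial equation, the best inhibition model chosen by Akaike's information criterion, and Ki taken from the curve fits.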"}, "Homo sapiens [3]": {"organism": "Homo sapiens", "assay": "Potency index, ratio of miltirone Ki to compound Ki for inhibition of human intestinal carboxylesterase"}, "[4]": {"biological_target": "Cholinesterase (Homo sapiens) (UniProt P06276)", "sequence (P06276 whole entry)": "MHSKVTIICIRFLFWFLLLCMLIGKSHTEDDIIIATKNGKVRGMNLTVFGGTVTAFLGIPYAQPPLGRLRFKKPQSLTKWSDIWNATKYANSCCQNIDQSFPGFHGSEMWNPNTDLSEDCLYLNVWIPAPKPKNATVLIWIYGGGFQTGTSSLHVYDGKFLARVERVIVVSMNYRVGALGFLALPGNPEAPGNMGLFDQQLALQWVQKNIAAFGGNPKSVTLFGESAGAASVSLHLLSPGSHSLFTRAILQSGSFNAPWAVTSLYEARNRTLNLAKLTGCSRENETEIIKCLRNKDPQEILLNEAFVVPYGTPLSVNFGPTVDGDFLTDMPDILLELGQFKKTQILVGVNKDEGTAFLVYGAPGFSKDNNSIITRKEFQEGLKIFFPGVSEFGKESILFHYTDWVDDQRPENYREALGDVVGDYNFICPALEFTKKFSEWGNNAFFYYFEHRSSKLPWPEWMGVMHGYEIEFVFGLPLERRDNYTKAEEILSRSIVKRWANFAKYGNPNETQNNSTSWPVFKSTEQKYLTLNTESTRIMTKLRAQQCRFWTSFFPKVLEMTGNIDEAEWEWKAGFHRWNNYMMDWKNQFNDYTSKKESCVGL", "assay": "Inhibition of human BChE using butyrylthiocholine as substrate at 5 uM by spectrophotometric analysis", "procedure,_shortened": "(§1)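 Run like the carboxylesterase assay in 50mM Hepes pH7.4 with DMSO-dissolved inhibitor, reaction started by enzyme addition. Substrate is acetylthiocholine (AChE) or butyrylthiocholine (BChE). Inhibitor tested at a single 5µM concentration.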"}, "[5]": {"biological_target": "Acetylcholinesterase (Homo sapiens) (UniProt P22303)", "sequence (P22303 whole entry)": "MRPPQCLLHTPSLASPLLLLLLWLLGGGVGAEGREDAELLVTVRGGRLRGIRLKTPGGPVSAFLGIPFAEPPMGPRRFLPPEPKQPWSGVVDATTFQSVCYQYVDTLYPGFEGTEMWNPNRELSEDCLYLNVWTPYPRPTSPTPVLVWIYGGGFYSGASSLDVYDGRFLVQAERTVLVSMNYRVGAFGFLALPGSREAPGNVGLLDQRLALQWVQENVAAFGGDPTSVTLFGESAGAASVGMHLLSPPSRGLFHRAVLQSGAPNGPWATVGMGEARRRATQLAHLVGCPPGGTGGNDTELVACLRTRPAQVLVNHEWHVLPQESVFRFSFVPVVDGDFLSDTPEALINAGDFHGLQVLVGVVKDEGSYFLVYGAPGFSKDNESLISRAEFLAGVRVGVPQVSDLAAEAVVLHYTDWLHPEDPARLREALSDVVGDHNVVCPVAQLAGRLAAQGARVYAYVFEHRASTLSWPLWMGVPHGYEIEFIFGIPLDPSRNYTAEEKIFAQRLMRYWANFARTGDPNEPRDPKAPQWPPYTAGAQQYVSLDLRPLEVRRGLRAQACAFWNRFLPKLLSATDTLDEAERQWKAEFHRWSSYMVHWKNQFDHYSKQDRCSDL", "assay": "Inhibition of human AChE using acetylthiocholine as substrate at 5 uM by spectrophotometric analysis", "procedure,_shortened": "as §1"}, "[6]": {"biological_target": "T2, liver carboxylesterase 1 (CES1) (Homo sapiens, UniProt P23141)", "T2 sequence (P23141 whole entry)": "T1 sequence (P23141 whole entry)", "assay": "Potency index, ratio of miltirone Ki to compound Ki for inhibition of human liver carboxylesterase 1", "conditions": "read-out: Ratio Ki"}}}
{"smiles": "CC1(C)CCc2ccc3c(c2C1)C(=O)C(=O)C(F)=C3", "values": [{"measurement": "Ki", "setting": "[1]", "value": 14.6, "unit": "nM"}, {"measurement": "Ratio Ki", "setting": "Homo sapiens [2]", "value": 2.9}, {"measurement": "Ki", "setting": "Liver carboxylesterase 1", "value": 42, "unit": "nM"}, {"measurement": "Ratio Ki", "setting": "Homo sapiens [3]", "value": 3}, {"measurement": "inhibition", "setting": "[4]", "value": 23, "unit": "%"}, {"measurement": "inhibition", "setting": "[5]", "value": 3, "unit": "%"}]}
{"smiles": "CC1=Cc2ccc3c(c2C(=O)C1=O)CCC(C)(C)C3", "values": [{"measurement": "Ki", "setting": "[1]", "value": 182, "unit": "nM"}, {"measurement": "Ratio Ki", "setting": "Homo sapiens [2]", "value": 2.7}, {"measurement": "Ki", "setting": "Liver carboxylesterase 1", "value": 495, "unit": "nM"}, {"measurement": "inhibition", "setting": "[4]", "value": 2, "unit": "%"}, {"measurement": "inhibition", "setting": "[5]", "value": 1, "unit": "%"}]}
{"smiles": "CC1=Cc2ccc3c(c2C(=O)C1=O)CCOC3", "values": [{"measurement": "Ki", "setting": "[1]", "value": "≥ 10000", "unit": "nM"}, {"measurement": "Ki", "setting": "Liver carboxylesterase 1", "value": "≥ 10000", "unit": "nM"}, {"measurement": "inhibition", "setting": "[4]", "value": 0, "unit": "%"}, {"measurement": "inhibition", "setting": "[5]", "value": 27, "unit": "%"}]}
{"smiles": "O=C1C=Cc2ccc3c(c2C1=O)CCCC3", "values": [{"measurement": "Ki", "setting": "[1]", "value": 2180, "unit": "nM"}, {"measurement": "Ratio Ki", "setting": "Homo sapiens [2]", "value": 0.06}, {"measurement": "Ki", "setting": "Liver carboxylesterase 1", "value": 131, "unit": "nM"}, {"measurement": "inhibition", "setting": "[4]", "value": 54, "unit": "%"}, {"measurement": "inhibition", "setting": "[5]", "value": 0, "unit": "%"}]}
{"smiles": "CC(C)C1=Cc2ccc3c(c2C(=O)C1=O)CCC(C)(C)C3", "values": [{"measurement": "Ki", "setting": "[1]", "value": 70.7, "unit": "nM"}, {"measurement": "Ratio Ki", "setting": "Homo sapiens [2]", "value": 59.5}, {"measurement": "Ki", "setting": "Liver carboxylesterase 1", "value": 4200, "unit": "nM"}, {"measurement": "inhibition", "setting": "[4]", "value": 3, "unit": "%"}, {"measurement": "inhibition", "setting": "[5]", "value": 30, "unit": "%"}]}
{"smiles": "CC1=Cc2ccc3c(c2C(=O)C1=O)CC(C)(C)CC3", "values": [{"measurement": "Ki", "setting": "[1]", "value": 87.9, "unit": "nM"}, {"measurement": "Ratio Ki", "setting": "Homo sapiens [2]", "value": 27.6}, {"measurement": "Ki", "setting": "Liver carboxylesterase 1", "value": 2420, "unit": "nM"}, {"measurement": "inhibition", "setting": "[4]", "value": 1, "unit": "%"}, {"measurement": "inhibition", "setting": "[5]", "value": 0, "unit": "%"}]}
{"smiles": "CC(C)C1=Cc2ccc3c(c2C(=O)C1=O)CCCC3(C)C", "note": "[MILTIRONE]", "values": [{"measurement": "inhibition", "setting": "[4]", "value": 6, "unit": "%"}, {"measurement": "inhibition", "setting": "[5]", "value": 22, "unit": "%"}]}
{"smiles": "CC(C)C1=Cc2ccc3c(c2C(=O)C1=O)CCCC3", "values": [{"measurement": "Ki", "setting": "[1]", "value": 111, "unit": "nM"}, {"measurement": "Ki", "setting": "Liver carboxylesterase 1", "value": 1050, "unit": "nM"}, {"measurement": "inhibition", "setting": "[4]", "value": 1, "unit": "%"}, {"measurement": "inhibition", "setting": "[5]", "value": 16, "unit": "%"}]}
{"smiles": "O=C1C(=O)c2c(ccc3c2CCCC3)C=C1F", "values": [{"measurement": "selectivity ratio", "setting": "[6]", "value": 210}, {"measurement": "Ki", "setting": "[1]", "value": 112, "unit": "nM"}, {"measurement": "Ratio Ki", "setting": "Homo sapiens [2]", "value": 0.11}, {"measurement": "Ki", "setting": "Liver carboxylesterase 1", "value": 12.2, "unit": "nM"}, {"measurement": "inhibition", "setting": "[4]", "value": 62, "unit": "%"}, {"measurement": "inhibition", "setting": "[5]", "value": 16, "unit": "%"}]}
{"smiles": "CC1(C)CCc2ccc3c(c2C1)C(=O)C(=O)C=C3", "values": [{"measurement": "Ki", "setting": "[1]", "value": 341, "unit": "nM"}, {"measurement": "Ratio Ki", "setting": "Homo sapiens [2]", "value": 0.09}, {"measurement": "Ki", "setting": "Liver carboxylesterase 1", "value": 31.9, "unit": "nM"}, {"measurement": "inhibition", "setting": "[4]", "value": 13, "unit": "%"}, {"measurement": "inhibition", "setting": "[5]", "value": 2, "unit": "%"}]}
{"smiles": "O=C1C(=O)c2c(ccc3ccccc23)C=C1F", "values": [{"measurement": "Ki", "setting": "[1]", "value": 51.3, "unit": "nM"}, {"measurement": "Ratio Ki", "setting": "Homo sapiens [2]", "value": 0.48}, {"measurement": "Ki", "setting": "Liver carboxylesterase 1", "value": 48.7, "unit": "nM"}, {"measurement": "inhibition", "setting": "[4]", "value": 3, "unit": "%"}, {"measurement": "inhibition", "setting": "[5]", "value": 8, "unit": "%"}]}
{"smiles": "O=C1C=C(F)c2ccc3c(c2C1=O)CCCC3", "values": [{"measurement": "Ki", "setting": "[1]", "value": 171, "unit": "nM"}, {"measurement": "Ratio Ki", "setting": "Homo sapiens [2]", "value": 0.15}, {"measurement": "Ki", "setting": "Liver carboxylesterase 1", "value": 25.9, "unit": "nM"}, {"measurement": "inhibition", "setting": "[4]", "value": 33, "unit": "%"}, {"measurement": "inhibition", "setting": "[5]", "value": 4, "unit": "%"}]}
{"smiles": "CC(C)C1=Cc2ccc3c(c2C(=O)C1=O)CC(C)(C)CC3", "values": [{"measurement": "Ki", "setting": "[1]", "value": 31.2, "unit": "nM"}, {"measurement": "Ratio Ki", "setting": "Homo sapiens [2]", "value": 60}, {"measurement": "Ki", "setting": "Liver carboxylesterase 1", "value": 1870, "unit": "nM"}, {"measurement": "inhibition", "setting": "[4]", "value": 4, "unit": "%"}, {"measurement": "inhibition", "setting": "[5]", "value": 20, "unit": "%"}]}
{"smiles": "CC1(C)CCc2ccc3c(c2C1)C(=O)C(=O)C(F)=C3F", "values": [{"measurement": "Ki", "setting": "[1]", "value": 43.3, "unit": "nM"}, {"measurement": "Ratio Ki", "setting": "Homo sapiens [2]", "value": 2.3}, {"measurement": "Ki", "setting": "Liver carboxylesterase 1", "value": 102, "unit": "nM"}, {"measurement": "inhibition", "setting": "[4]", "value": 1, "unit": "%"}, {"measurement": "inhibition", "setting": "[5]", "value": 4, "unit": "%"}]}
{"smiles": "COC1=Cc2ccc3c(c2C(=O)C1=O)CC(C)(C)CC3", "values": [{"measurement": "Ki", "setting": "[1]", "value": 159, "unit": "nM"}, {"measurement": "Ratio Ki", "setting": "Homo sapiens [2]", "value": 0.3}, {"measurement": "Ki", "setting": "Liver carboxylesterase 1", "value": 42.5, "unit": "nM"}, {"measurement": "inhibition", "setting": "[4]", "value": 1, "unit": "%"}, {"measurement": "inhibition", "setting": "[5]", "value": 2, "unit": "%"}]}
{"smiles": "CC1(C)CCc2ccc3c(c2C1)C(=O)C(=O)C=C3F", "values": [{"measurement": "selectivity ratio", "setting": "[6]", "value": 175}, {"measurement": "Ki", "setting": "[1]", "value": 386, "unit": "nM"}, {"measurement": "Ratio Ki", "setting": "Homo sapiens [2]", "value": 0.04}, {"measurement": "Ki", "setting": "Liver carboxylesterase 1", "value": 14.4, "unit": "nM"}, {"measurement": "inhibition", "setting": "[4]", "value": 15, "unit": "%"}, {"measurement": "inhibition", "setting": "[5]", "value": 10, "unit": "%"}]}
{"smiles": "O=C1C=Cc2ccc3ccccc3c2C1=O", "values": [{"measurement": "Ki", "setting": "[1]", "value": "≥ 10000", "unit": "nM"}, {"measurement": "Ratio Ki", "setting": "Homo sapiens [2]", "value": "< 0.06"}, {"measurement": "Ki", "setting": "Liver carboxylesterase 1", "value": 942, "unit": "nM"}, {"measurement": "inhibition", "setting": "[4]", "value": 13, "unit": "%"}, {"measurement": "inhibition", "setting": "[5]", "value": 16, "unit": "%"}]}
{"smiles": "CC1=Cc2ccc3c(c2C(=O)C1=O)CCCC3", "values": [{"measurement": "Ki", "setting": "[1]", "value": 423, "unit": "nM"}, {"measurement": "Ratio Ki", "setting": "Homo sapiens [2]", "value": 2.9}, {"measurement": "Ki", "setting": "Liver carboxylesterase 1", "value": 1220, "unit": "nM"}, {"measurement": "inhibition", "setting": "[4]", "value": 4, "unit": "%"}, {"measurement": "inhibition", "setting": "[5]", "value": 5, "unit": "%"}]}
{"smiles": "CC1=CC(=O)C(=O)c2c1ccc1c2CCCC1", "values": [{"measurement": "Ki", "setting": "[1]", "value": "≥ 10000", "unit": "nM"}, {"measurement": "Ki", "setting": "Liver carboxylesterase 1", "value": 25.1, "unit": "nM"}, {"measurement": "inhibition", "setting": "[4]", "value": 30, "unit": "%"}, {"measurement": "inhibition", "setting": "[5]", "value": 13, "unit": "%"}]}
